RAM inhibit: inhibitors of the yeast RAM network, primary screen, dse1pr::URA3 reporter, 5-FOA selection; S. cerevisiae dse1pr::URA3 reporter, 5-FOA growth OD615, 2 d; analog-sensitive cbk1-as2 kinase mutant strain; inhibition, % at 50 µM; 190,000 compounds, 1.8% hits; AID 868, 2007;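 active means inhibition above a set limit, 3 SD over mean compound inhibition, cut at about 8.4% in these data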;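 further: 0% = DMSO-only wells with no growth and 100% = 10 µM 1-NA-PP1 full growth; inhibition rescues growth on 5-FOA so higher OD means more RAM inhibition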
ABCG2 inh: ABCG2 efflux pump inhibitors, primary screen, multiplex with ABCB1, IgMXP3 cells, flow cytometry; Broad substrate specificity ATP-binding cassette transporter ABCG2 (Homo sapiens), Q9UNQ0; JC-1 efflux; inhibition, % at 6.6 µM; 190,000 compounds, 0.1% hits;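 active means inhibition above 80%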;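 further: 0% = DMSO and 100% = nicardipine control wells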
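Incubation: cells with compound and JC-1, 10 min at 25 °C, rotating, no wash / Test system: IgMXP3 (ABCG2) plus far-red-tagged CCRF-Adr (ABCB1) cells / Compound dosing: one concentration, 6.6 µM final / Also added: JC-1 fluorescent substrate / Evaluation: efflux inhibition in percent versus controls / Detection: flow cytometry, 530 nm JC-1 signal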
ABCB1 block: ABCB1 efflux pump inhibitors, primary screen, cell-based, multiplex, flow cytometry, ABCG2 counter-screen | ATP-dependent translocase ABCB1 (Homo sapiens), P08183 | CCRF-Adr cells, JC-1 efflux | inhibition, % at 6.6 µM | 190,000 compounds, 0.067% hits; in the data active means inhibition above about 40%;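 further: 0% = vehicle and 100% = reference inhibitor; higher value means more JC-1 retained so stronger ABCB1 efflux block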
Arbovirus inh: antivirals against arbovirus infection, primary screen, cell-based, full library, 10K replicate subset; arbovirus infection cell-based antiviral screen; inhibition, % at 10 µM; 200,000 compounds, 0.37% hits; AID 1251, 2008; in the data active means inhibition above about 30%
ABCB1 single pt: ABCB1 efflux pump inhibitors, confirmation, cell-based, single point, ABCG2 counter-screen; shares compounds with ABCG2 inh; CCRF-Adr cells, JC-1 efflux, flow cytometry; inhibition, % at 6.6 µM; 270 compounds, 7% hits; AID 1451, 2008;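 active means inhibition of pump activity above 50%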;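 further: 0% = DMSO and 100% = nicardipine full pump inhibition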
ABCG2 single pt: ABCG2 efflux pump inhibitors, confirmation, single point, IgMXP3 cells, ABCB1 counter-screen paired. shares compounds with ABCG2 inh. JC-1 efflux, flow cytometry. inhibition, % at 6.6 µM. 270 compounds, 6% hits. AID 1453, 2008;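 active means inhibition above 50%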;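 further: 0% = DMSO wells and 100% = nicardipine pump inhibitor wells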
IgMXP3 fluor: compound autofluorescence in ABCG2-expressing IgMXP3 cells, confirmation, artefact control for ABC transporter inhibitor project, cell-based, 488/530 nm, flow cytometry; 270 compounds, 30% hits; shares compounds with ABCG2 inh; compound autofluorescence 488/530 nm; active compounds read high; fluorescence at 6.6 µM;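 active means fluorescence in ABCG2-expressing cells above the plate's control-well mean plus 3 SD, cut at about 15 in these data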;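 further: median cell fluorescence with compound minus that of DMSO-treated control cells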
CCRF autofluor: compound autofluorescence in ABCB1-expressing CCRF-Adr cells, confirmation, artefact control for ABC transporter inhibitor project, cell-based, 488/530 nm, flow cytometry; shares compounds with ABCG2 inh; compound autofluorescence 488/530 nm; active compounds read high; fluorescence at 6.6 µM; 270 compounds, 30% hits;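 active means fluorescence beyond the plate control mean plus 3 SD, with a fluorescence-to-maximum score over 2, cut at about 25 in these data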
The depositor's hits bear a star; . = no result shown. An excerpt weighted towards active compounds, which were near 2.3% of everything screened.

SMILES	RAM inhibit	ABCG2 inh	ABCB1 block	Arbovirus inh	ABCB1 single pt	ABCG2 single pt	IgMXP3 fluor	CCRF autofluor
Cc1cccc2cc(CN(Cc3ccccc3)C(=O)N(C)C)c(=O)[nH]c12	2.1	3.6	1.4	4.4	.	.	.	.
COCCn1c(C)cc(C(=O)CSc2nc(C)cc(C)c2C#N)c1C	0.7	97.2*	2.6	-4.3	7.0	29.0	24.2*	19.1
CC(C)c1ccc(-c2nc(N3CCCCC3)[nH]c(=O)c2C#N)cc1	2.6	0.7	0.2	13.2	.	.	.	.
CC(=O)N1c2ccccc2C(C)(c2ccccc2)CC1(C)C (stereo not drawn)	-1.3	0.1	0.0	-10.2	.	.	.	.
CC(C)CCn1nc(C(=O)OC(C)C(=O)NC(N)=O)c2ccccc2c1=O (stereo not drawn)	0.7	3.1	1.9	2.6	.	.	.	.
CC(=O)OC(COc1cccc(C)c1)Cn1cnc2ccccc21 (stereo not drawn)	-0.2	11.2	1.1	23.5	.	.	.	.
O=C(Nc1cc(Sc2ccccn2)cc([N+](=O)[O-])c1)c1ccc(Cl)cc1	0.8	10.2	0.6	-3.8	.	.	.	.
O=C1C2CC=CCC2C(=O)N1Cc1nnc(-c2ccc(Cl)cc2)o1 (stereo not drawn)	1.5	9.2	0.7	9.0	.	.	.	.
CCOc1ccc(OCC)c(NC(=O)CN2CCN(c3ccc(C)cc3C)CC2)c1	-0.3	80.9*	2.7	3.3	10.6	31.8	8.76	-1.84
O=C(Nc1ccc(C(=O)O)cc1)Nc1ccc(F)cc1F	1.9	190.4*	51.1*	4.1	0.7	0.9	1.41	-1.89
CC(C)(C)C(=O)Nc1ccc(S(=O)(=O)c2ccc(NC(=O)C(C)(C)C)cc2)cc1	3.0	1.3	0.1	-1.3	.	.	.	.
CCOC(=O)/C(C#N)=C\c1cc(C)n(-c2ccccc2)c1C	3.6	80.8*	3.8	-0.3	4.0	26.1	-1.24	-2.09
CC(OC(=O)c1nsc(Cl)c1Cl)C(=O)NCc1ccc2c(c1)OCO2 (stereo not drawn)	3.6	-0.9	-0.3	6.5	.	.	.	.
CC[n+]1c(/C=C2\Sc3ccccc3N2C)ccc2cccc(C)c21	-0.8	151.4*	29.7	-35.2	-181.9	18.1	273*	535*
O=C(Nc1ccc(Cl)cc1F)C1CC1	1.2	8.6	0.0	-4.5	.	.	.	.
COc1ccc(OC)c(C(=O)COC(=O)c2cc(C)oc2C)c1	0.7	80.0	1.1	4.6	0.0	35.2	-1.79	-2.19
CCOc1ccc(OCC)c(NC(=O)C2CCCN(c3nc(C)cc(C)n3)C2)c1 (stereo not drawn)	0.5	101.1*	2.4	-6.9	7.8	27.6	2.71	9.66
O=C1NC(c2ccc(-c3ccccc3[N+](=O)[O-])o2)C(C(=O)c2ccc(F)cc2)C(O)(C(F)(F)F)N1 (stereo not drawn)	-0.1	88.4*	1.4	19.2	9.4	20.5	14.7*	12.8
CC(C)C(NS(=O)(=O)c1ccccc1)C(=O)OCc1cc([N+](=O)[O-])cc2c1OCOC2 (stereo not drawn)	5.5	89.4*	2.5	18.5	1.3	10.3	1.66	-0.99
COc1cc(C(=O)NC(CCSC)C(=O)OCc2cc([N+](=O)[O-])cc3c2OCOC3)cc(OC)c1OC (stereo not drawn)	2.0	24.7	58.4*	0.0	20.5	12.9	1.91	0.01
O=C(NCc1ccccn1)Nc1ccc(Cl)c(Cl)c1	2.5	69.7	0.9	2.4	0.4	23.5	-1.34	-2.09
O=C(c1ccccc1)c1ccc(N2CCOCC2)c(NC(=O)c2ccco2)c1	0.5	81.3*	3.6	-2.5	0.4	47.5	0.46	32.9*
Cc1cc(C(=O)O)ccc1-c1ccc(/C=C2\NC(=O)N(Cc3ccccc3Cl)C2=O)o1	4.2	-2.1	-1.2	14.5	.	.	.	.
O=C(O)c1cccc(NC(=S)NC(=O)c2ccc(-c3ccccc3)cc2)c1	5.4	-0.2	-0.5	27.8	.	.	.	.
CCc1cccc(CC)c1NC(=O)c1cc(CN2C(=O)c3ccccc3C2=O)ccc1OC	4.8	96.1*	56.9*	4.0	31.7	18.7	-1.69	0.21
CC(C)CNC(=O)COc1ccc(Sc2ccc(OCC(=O)NCC(C)C)cc2)cc1	5.4	8.3	0.4	10.0	.	.	.	.
COc1ccc(/C=N/NC(=O)c2cccnc2)cc1CN1CCN(c2ccc(F)cc2)CC1	1.9	8.7	44.8*	-1.6	34.9	11.8	-1.84	-3.84
O=[N+]([O-])c1ccccc1-c1nc(-c2ccc(Br)o2)no1	3.0	90.3*	1.7	-1.6	1.6	28.2	-0.34	0.61
CSc1ccccc1-c1nnc(-c2ccccc2)o1	1.8	4.7	0.9	-10.7	.	.	.	.
Cc1cc(C)nc(-n2nc(C)c3c(C(F)(F)F)cc(=O)[nH]c32)n1	2.2	72.3	3.5	-4.1	-0.2	32.5	3.56	7.16
